b-catenin transl: modulators of beta-catenin nuclear translocation | nuclear translocation activity, % at 5 µM | HeLa beta-catenin nuclear translocation, immunofluorescence imaging | actives 0.3% (n = 190,000) | AID 1665;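 active = nuclear translocation activity above 50% at 5 µM, with a well cell count of 50 or more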;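 also: per-cell ratio of nuclear to cytoplasmic median beta-catenin stain intensity; plate controls were DMSO negative control for no effect and GSK-3 inhibitor IX positive control for full effect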
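Test system: human HeLa cells, endogenous beta-catenin. Times: 24 h compound exposure, 37°C. Measured by: beta-catenin immunofluorescence imaging with DAPI.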
MT stabilizer: stabilizes microtubules in HeLa cells | HeLa tubulin immunostaining HCS, 24 h; share of cells brighter than vehicle mean+2SD | % tubulin-high responders, % at 10 µM | actives 0.83% (n = 200,000);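 active = plate Z-score above 3 for both tubulin-high and condensed-nucleus cell shares, with cell loss under 80%, at 10 µM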;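 also: anti alpha tubulin signal scored within the nucleus-defined area of each cell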
Dynein transport: dynein cargo transport inhibition; z-score, hits read low; actives 0.47% (n = 220,000); 3617.4 mouse cells, GR-EGFP nuclear translocation imaging; test concentration mostly 20 µM; stimulated with dexamethasone, 1 µM; hits give low values;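 active = plate z-score of nuclear minus cytoplasmic receptor signal below a set negative limit, without overly bright fluorescence or cell loss, cut at about -3.5 in these data, passing the limit was not always enough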;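 also: z-score of nuclear minus cytoplasmic ring GR-EGFP intensity difference per well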
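Schedule: 48 h induction, then 1 h compound, then 30 min agonist, 37 °C. Buffer or medium: tetracycline-free induction medium containing charcoal-stripped FBS. Reagent: 1.0 µM final dexamethasone stimulus. Evaluation: nuclear versus cytoplasmic GR-EGFP signal, averaged per well. Signal: high-content fluorescence imaging after fixation.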
Lmaj promast: inhibitors of Leishmania major promastigote growth; AID 1063; Leishmania major promastigotes, resazurin fluorescence viability; inhibition, % at 10 µM; actives 9% (n = 200,000); in the data active = inhibition above about 50%;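 also: promastigotes grown with compound for 44 hours at 28 °C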
HSV replic up: increases HSV replication in cells; HSV replication augmentation in cells, fold increase; maximum fold increase; actives 0.005% (n = 220,000); AID 1956; in the data active = maximum fold increase above about 1.5; tested in PC3 cells
The depositor's hits bear a star; i = inactive; ? = inconclusive; / = not tested or not shown. Compounds with a hit are over-represented: about 8.9% of the library has one in this group of screens.

SMILES	b-catenin transl	MT stabilizer	Dynein transport	Lmaj promast	HSV replic up
Cc1ccc(C)c(Nc2ncnc(N)c2[N+](=O)[O-])c1	0	3	0.24	61*	i
Cc1ccc2ccc(C(Nc3cccc(C(F)(F)F)c3)c3cccnc3)c(O)c2n1 (centres undefined)	-6	5	1.6	100*	i
Cc1ccc(Nc2nc(N3CCOCC3)nc(N3CCOCC3)n2)cc1	-1	5	-0.28	7	i
Cc1cccc(C(=O)NNC(=O)c2cc3cc4ccccc4nc3s2)c1	/	2	0.32	-5	i
Cc1cc(C(=O)COc2cccc3cccnc23)c(C)n1C	0	2	-0.95	-4	i
CCOC(=O)c1c(C)oc2ccc(NS(=O)(=O)c3ccc4c5c(cccc35)C(=O)N4)cc12	-2	6	1.4	91*	i
COc1ccccc1NS(=O)(=O)c1cccc(C(=O)N/N=C/c2ccc(N3CCOCC3)cc2)c1	/	2	-0.31	52*	i
CC(NC(=O)CSc1ccccc1C(=O)O)C1CC2CCC1C2 (centres undefined)	-1	1	1.1	-2	i
Cc1sc2ncnc(N/N=C/c3ccc(O)cc3)c2c1C	0	7	1.2	21	i
CC(=O)c1ccc(N2CCN(Cc3nc(Cc4ccccc4)no3)CC2)cc1	-1	2	-0.59	-4	i
COc1cc(NC(=O)c2ccccc2Cl)c(OC)cc1NC(=O)CN1CCOCC1	-2	2	2	6	i
COc1cc(C(=O)Nc2cccc(-c3nc4ncccc4o3)c2C)cc(OC)c1OC	-2	2	-0.64	-5	i
COc1ccccc1N=C1SC(C(=O)Nc2cccc(Cl)c2Cl)C(N)=C1C(N)=O (centres undefined)	62*	/	-0.44	/	i
Cc1ccc(S(=O)(=O)N(C)c2ccc3sc(C)nc3c2)cc1	-2	18*	-1.1	-5	i
CCN(CC)CCCNC(=O)CSc1c2c(nc3cc(Cl)ccc13)CCCC2	-1	2	-2.7	100*	i
CCOc1ccc(CN(CCC#N)C(=S)NC(=O)c2ccccc2)cc1	1	4	0.031	20	i
CCCCN(C(=O)CSc1nnc(-c2ccccc2OC)n1C)c1c(N)n(Cc2ccccc2)c(=O)[nH]c1=O	-3	2	0.49	61*	i
Fc1ccccc1-c1nc(NCc2ccco2)c2ccccc2n1	-1	2	-0.77	53*	i
COC(=O)c1ccc(Oc2cc(C)nc(-n3nc(C)cc3C)n2)cc1	/	20*	0.58	7	i
CC(C)C(=O)N(c1ccc2oc(=O)sc2c1)S(=O)(=O)c1cccs1	-4	4	-1.6	-8	i
COc1ccccc1/C=[N+](\[O-])C1SC(=S)N(C)C1(C)C (centres undefined)	1	/	0.18	/	i
COc1ccc(NS(=O)(=O)c2ccc(S(=O)(=O)N3CCCC3)cc2)cc1	1	1	-0.53	52*	i
O=C(COC(=O)CCCCCN=C1NS(=O)(=O)c2ccccc21)Nc1ccc(Cl)c(Cl)c1	-5	4	0.00092	-6	i
O=C(Cn1c(=O)c(=O)n(Cc2ccccc2)c2ccc(Cl)cc21)Nc1ccc(F)cc1F	0	26*	-0.86	1	i
COc1ccc(C=C(c2nc3ccccc3s2)c2nc3ccccc3s2)cc1O	5	9	0.53	99*	/
SMILES	b-catenin transl	MT stabilizer	Dynein transport	Lmaj promast	HSV replic up
COC(=O)[C@@H]1C[C@]2(OC(=O)c3ccccc3)C=CC(=O)C[C@@H]2N1C(=O)OCc1ccccc1	-5	3	-6.5*	100*	i
COc1ccc(Br)c(C(=O)NCCC(C)C)c1	0	4	0.35	12	i
COC(=O)c1ccc(NC(=O)CNS(=O)(=O)c2cccs2)cc1	1	1	0.059	-6	i
CC(C)(C)OC(=O)N/N=C\c1ccc([N+](=O)[O-])s1	/	3	-0.88	80*	i
Cc1cc(C)cc(-n2nnn(C3C/C(=N/NC(N)=S)C4OCC3O4)c2=S)c1 (centres undefined)	0	2	1.1	12	i
Cc1ccc(C)c(NC(=O)CSc2nnc(-c3ccccc3C)o2)c1	-9	7	-0.78	-1	i
O=C(Nc1cccc(-c2nc3ccccc3[nH]2)c1)c1cccc(NC(=O)c2ccco2)c1	1	12	1.1	82*	i
COc1cc(NC(=O)C2=C(N3CCOCC3)/C(=C\c3ccc(Cl)cc3Cl)CC2)cc(OC)c1OC	/	3	-0.057	97*	i
CCCC(=O)NC(=S)Nc1cccc(Cl)c1N1CCCCC1	0	2	0.041	9	i
CC[n+]1c(/C=C/N(C)c2ccccc2)oc2ccc(Cl)cc21	2	5	1.4	100*	i
COc1ccc(NC(=O)c2cc(S(=O)(=O)N3CCOCC3)cs2)cc1	0	2	-0.68	-3	i
COc1cc(OC)c(-c2nn3c(-c4ccco4)nnc3s2)cc1OC	5	6	2.6	82*	?
COc1ccc(-c2ncncc2-c2csc(C)n2)c(O)c1OC	-1	1	-0.19	2	i
O=C(CSc1cccs1)Nc1ccc2ccccc2c1	2	1	0.0022	0	i
Cc1ccc2cc3c(N)c4c(C)ccc(C)c4nc3nc2c1	0	5	1.7	100*	i
COc1ccc(/C(C)=N/NC(=O)CNC(=O)c2cccs2)cc1OC	0	3	0.24	3	i
Cc1c(O)ccc2c(CN3CCN(C/C=C/c4ccccc4)CC3)cc(=O)oc12	1	/	-0.13	/	i
COc1cc(/C=C2\SC(c3ccc(C)cc3)=NC2=O)cc(OC)c1O	-2	2	-0.06	57*	i
CC(C)(C)c1ccc(C2(C)NC(=O)N(CC(=O)c3ccc[nH]3)C2=O)cc1 (centres undefined)	1	3	0.65	1	i
Cc1nn(C(C)C)c(C)c1CN1CCCC(C(=O)c2cccc(OC(C)C)c2)C1 (centres undefined)	2	1	-1.1	20	i
O=C(CSc1nnc(CCc2ccccc2)n1-c1ccc(Cl)cc1)NCc1ccccc1	7	3	-0.8	100*	/
Cc1ccc(NC(=O)C2CC(=O)n3c(nc4ccccc43)N2)cc1C (centres undefined)	0	/	0.43	/	i
CCN1CCN(C(=O)CN(CC)S(=O)(=O)c2ccc(Cl)cc2)CC1	0	2	-0.18	3	i
CCOC(=O)c1sc2ncn(/N=C/c3cccnc3)c(=O)c2c1C	-14	2	-0.73	2	i
CCCCn1cnc2c1c(=O)[nH]c(=O)n2CCCC	-4	2	1.1	1	i
C/C(=N/NC(=O)CNC(=O)Cc1ccccc1)c1ccco1	/	3	-0.43	63*	i
C=CCN(c1ccccc1Cl)S(=O)(=O)c1cccc(C(=O)NCCc2ccc(OC)cc2)c1	1	3	-0.43	64*	i

Screens as filed in PubChem BioAssay.
